Reference: ChEMBL document CHEMBL3112517, “Identification of dihydrostilbenes in Pholidota chinensis as a new scaffold for GABAA receptor modulators” (Bioorg Med Chem, 2014)
Calls of active or inactive are those of the source. The calls are words filed in the database; no cut-off is given here.

Assays:
Assay type in all cases: cell-based
Rattus norvegicus [1] = organism: Rattus norvegicus; assay: Allosteric modulation of rat GABAA alpha1beta2gamma2S receptor expressed in Xenopus laevis oocytes assessed as potentiation of GABA-induced chloride ion current at holding potential -70 mV at 100 uM by two-microelectrode voltage clamp assay relative to GABA-treated control
Procedure, shortened: (§1)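 Stage V–VI Xenopus laevis oocytes were injected with 50 nL of rat α1, β2 and γ2S cRNA mixed 1:1:10 (about 300–3000 pg/nL per subunit), stored at 18 °C in ND96, and recorded on days 1–5. Two-electrode clamp was at −70 mV in pH 7.4 HEPES bath. Compound was applied by fast perfusion with GABA EC3–10, in 1% DMSO final. Enhancement = I(GABA+Comp)/IGABA − 1.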

Rattus norvegicus [2] = organism: Rattus norvegicus; assay: Agonist activity rat GABAA alpha1beta2gamma2S receptor expressed in Xenopus laevis oocytes assessed as potentiation of GABA-induced chloride ion current at holding potential -70 mV at <100 uM compound treated prior to GABA challenge by two-microelectrode voltage clamp assay
Rattus norvegicus [3] = organism: Rattus norvegicus; assay: Allosteric modulation of rat GABAA alpha1beta2gamma2S receptor expressed in Xenopus laevis oocytes assessed as potentiation of EC3 to 10 GABA-induced chloride ion current at holding potential -70 mV at 1 to 300 uM by two-microelectrode voltage clamp assay relative to GABA-treated control; procedure, shortened: as §1
[4] = (§2) Allosteric modulation of rat GABAA alpha1beta2gamma2S receptor expressed in Xenopus laevis oocytes assessed as potentiation of EC3 to 10 GABA-induced chloride ion current at holding potential -70 mV by two-microelectrode voltage clamp assay; procedure, shortened: as §1
Rattus norvegicus [5] = organism: Rattus norvegicus; assay: as §2; procedure, shortened: as §1
Rattus norvegicus [6] = organism: Rattus norvegicus; assay: Allosteric modulation of rat GABAA alpha1beta2gamma2S receptor expressed in Xenopus laevis oocytes assessed as potentiation of EC3 to 10 GABA-induced chloride ion current at holding potential -70 mV at 500 uM by two-microelectrode voltage clamp assay relative to GABA-treated control; procedure, shortened: as §1
Rattus norvegicus [7] = organism: Rattus norvegicus; assay: Modulation of rat GABAA alpha1beta2gamma2S receptor expressed in Xenopus laevis oocytes assessed as potentiation of EC5 to 10 GABA-induced chloride ion current at holding potential -70 mV at 1 uM by two-microelectrode voltage clamp assay relative to GABA-treated control
Procedure, shortened: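 Stage V–VI oocytes injected with rat α1, β2 and γ2S cRNAs (1:1:10), kept at 18 °C in ND96 and recorded 1–5 days later at −70 mV. Bath: 90 mM NaCl, 1 mM KCl, 1 mM MgCl2, 1 mM CaCl2, 5 mM HEPES, pH 7.4. Compound from 100 mM DMSO stock co-applied with GABA EC3–10 by fast perfusion, final DMSO 1%. Enhancement = I(GABA+comp)/IGABA − 1.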

SMILES	Activity (Rattus norvegicus [1]) [%]	further results
COc1ccc(/C=C/c2ccccc2F)cc1	-22.9	–
Oc1ccc(/C=C/c2cc(O)cc(O)c2)cc1	122	–
C(=C\c1ccccc1)/c1ccccc1	-11.3	–
COc1ccc(/C=C/c2ccc(OC)cc2)cc1	-24.8	–
Oc1cc(O)cc(/C=C/c2ccc(O)c(O)c2)c1	-35.4	–
c1ccc(CC(c2ccccc2)c2ccccc2)cc1	51.6	–
Br[C@H](c1ccccc1)[C@@H](Br)c1ccccc1	-12.9	–
COc1cc(CCc2ccc(OC)c(OC)c2)cc(OC)c1	544	Activity (Rattus norvegicus [2]): inactive; Imax (Rattus norvegicus [3]): 871%; EC50 [4]: 20.2 µM; Activity (Rattus norvegicus [5]): Dose-dependent effect
C(=C(c1ccccc1)c1ccccc1)c1ccccc1	-7.3	–
COc1ccc(CCc2ccc(OC)cc2)cc1	-20.9	–
c1ccc(CCc2ccccc2)cc1	8.3	–
CC(=O)Oc1ccc(/C=C/c2cc(OC(C)=O)cc(OC(C)=O)c2)cc1	123	–
COc1cc(O)cc(/C=C\c2cccc(O)c2)c1	192	Activity (Rattus norvegicus [2]): inactive; Imax (Rattus norvegicus [6]): 787%; EC50 [4]: 176 µM; Activity (Rattus norvegicus [5]): Dose-dependent effect
COc1cc(/C=C/c2ccc(O)cc2)cc(OC)c1	212	–
Oc1cc(O)cc(/C=C/c2ccc(O)cc2O)c1	-19.7	–
COc1ccc(CCc2ccccc2F)cc1	-16.8	–
Oc1cc(O)cc(CCc2ccc(O)c(O)c2)c1	86.3	–
CC(=O)Oc1ccc(CCc2cc(OC(C)=O)cc(OC(C)=O)c2)cc1	228	–
Oc1ccc(CCc2cc(O)cc(O)c2)cc1	162	–
COc1cc(/C=C/c2ccc(OC)c(OC)c2)cc(OC)c1	101	–
Oc1cc(O)cc(CCc2ccc(O)cc2O)c1	44.1	–
CN1C(=O)CN=C(c2ccccc2)c2cc(Cl)ccc21	–	Activity (Rattus norvegicus [7]): 231%
C(=C/c1ccccc1)/c1ccccc1	12.6	–
